The values below come from ChEMBL document CHEMBL1142272, “Fused bicyclic pyrrolizinones as new scaffolds for human NK1 antagonists” (Bioorg Med Chem, 2008).

In experiment [1] the target is T1, Substance-P receptor (Homo sapiens, UniProt P25103). Briefly: Displacement of [125I]L-703606 from human NK1 expressed in CHO cells. Format: cell-based. A general note: Loss of bound radioactivity is the signal in a displacement assay; it reports binding, not function.
Experiment [2] addresses T1, Substance-P receptor. The experiment is described as follows: Displacement of [125I]L-703606 from human NK1 expressed in CHO cells in presence of 50% human serum. Format: cell-based.
Experiment [3] relates to Meriones unguiculatus. Briefly: Brain penetration in gerbils assessed as inhibition of GR-73632-induced foot tapping at 1 mg/kg, iv. Format: functional. In a few lines: (§1)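 Gerbils receive the test compound by iv injection. Hindlimb thumping (foot tapping) is then elicited by central administration of an NK1 agonist. Inhibition of the thumping is scored as % inhibition at 0 h after 1 mg/kg iv, or at 24 h after 3 mg/kg. Dose titrations at 0 and 24 h give an ID50.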

Experiment [4] concerns the target T1, Substance-P receptor. Briefly: Displacement of [125I]L-703606 from human NK1 expressed in CHO cells at 0.1 uM. In kind it is cell-based.
The target of experiment [5] is T1, Substance-P receptor. The experiment is described as follows: Displacement of [125I]L-703606 from human NK1 expressed in CHO cells in presence of 50% human serum at 0.1 uM. Format: cell-based.
Experiment [6] relates to Meriones unguiculatus. Briefly: Brain penetration in gerbils assessed as inhibition of GR-73632-induced foot tapping at 3 mg/kg, iv after 24 hrs. In kind it is functional. In a few lines:
as §1

For experiment [7], the species on record is Meriones unguiculatus. Briefly: Brain penetration in gerbils assessed as inhibition of GR-73632-induced foot tapping. In kind it is functional. The following applies: read-out: ID50 (the source's name). The method, boiled down: as §1

Active and inactive are the calls of the source. The rule behind the calls is not given here.

T1 sequence (P25103 whole entry): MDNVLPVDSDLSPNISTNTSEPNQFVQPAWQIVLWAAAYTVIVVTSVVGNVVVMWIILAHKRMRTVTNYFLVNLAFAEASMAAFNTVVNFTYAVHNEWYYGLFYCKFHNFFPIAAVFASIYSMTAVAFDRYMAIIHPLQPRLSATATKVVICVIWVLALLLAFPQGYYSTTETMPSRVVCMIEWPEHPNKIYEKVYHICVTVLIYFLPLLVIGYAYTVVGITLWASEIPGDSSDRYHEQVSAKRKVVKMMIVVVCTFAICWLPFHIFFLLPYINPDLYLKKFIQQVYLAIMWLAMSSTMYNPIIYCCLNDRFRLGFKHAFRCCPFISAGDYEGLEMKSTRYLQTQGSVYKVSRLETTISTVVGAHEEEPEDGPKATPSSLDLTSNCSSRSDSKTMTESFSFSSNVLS

On to `C[C@@H](O[C@H]1CN2C(=O)N(C)C[C@H]2[C@@H]1c1ccc(F)cc1)c1cc(C(F)(F)F)cc(C(F)(F)F)c1`, for which, in experiment [1], the IC50 (as a rule, the concentration at which inhibition is half-maximal) worked out at 0.88 nM. Besides, the Activity in experiment [2] worked out at 32 nM. Also, the outcome in experiment [3] was inactive.

Molecule `C[C@H](O[C@H]1CN(C(=O)OC(C)(C)C)[C@@H](CO)[C@@H]1c1ccc(F)cc1)c1cc(C(F)(F)F)cc(C(F)(F)F)c1` registered an Activity in experiment [4] of 92%.

With `C[C@H](O[C@@H]1[C@@H](c2ccccc2)CN(C(=O)OC(C)(C)C)[C@H]1CO)c1cc(C(F)(F)F)cc(C(F)(F)F)c1`, the Activity in experiment [4] is 26%.

As for `C[C@@H](O[C@@H]1[C@@H](c2ccccc2)CN(C(=O)OC(C)(C)C)[C@H]1CO)c1cc(C(F)(F)F)cc(C(F)(F)F)c1`, the concentration for half-maximal inhibition (IC50) in experiment [1] stood at 3.6 nM.

Consider `C[C@H](O[C@@H]1[C@@H](c2ccc(F)cc2)CN(C(=O)OC(C)(C)C)[C@H]1CO)c1cc(C(F)(F)F)cc(C(F)(F)F)c1`, for which, in experiment [4], the Activity stood at 41%.

With `C[C@@H](O[C@@H]1[C@@H](c2ccccc2)CN2C(=O)OC[C@H]12)c1cc(C(F)(F)F)cc(C(F)(F)F)c1`, in experiment [1], the IC50 came to 1.5 nM. Further, the outcome in experiment [3] was inactive. For the same molecule, in experiment [5], the Activity came to 31%.

In experiment [1], `C[C@@H](O[C@@H]1[C@@H](c2ccc(F)cc2)CN2C(=O)OC[C@@H]12)c1cc(C(F)(F)F)cc(C(F)(F)F)c1` came in with an IC50 of 0.33 nM. In addition, the Activity in experiment [2] was 57 nM. Moreover, the result in experiment [3] was inactive.

In turn, `C[C@H](O[C@H]1[C@H](c2ccccc2)CN(C(=O)OC(C)(C)C)[C@H]1CO)c1cc(C(F)(F)F)cc(C(F)(F)F)c1` returned an Activity in experiment [4] of 13%.

In the case of `C[C@@H](O[C@H]1CN2C(=O)OC[C@@H]2[C@@H]1c1ccccc1)c1cc(C(F)(F)F)cc(C(F)(F)F)c1`, in experiment [1], the IC50 was found to be 0.27 nM. In addition, in experiment [2], the Activity turned out to be 37 nM. Further, in experiment [3], the inhibition in vivo – broadly, the share of the control response that was lost under treatment – at 1 mg/kg was 2.5%.

The molecule `C[C@@H](O[C@H]1CN(C(=O)OC(C)(C)C)[C@@H](CO)[C@@H]1c1ccc(F)cc1)c1cc(C(F)(F)F)cc(C(F)(F)F)c1` returned an IC50 in experiment [1] of 0.28 nM. For the same molecule, in experiment [3], the inhibition in vivo at 1 mg/kg is 16%. Also, the inhibition in vivo at 3 mg/kg in experiment [6] was determined as 0%.

As to `C[C@@H](O[C@H]1[C@H](c2ccc(F)cc2)CN(C(=O)OC(C)(C)C)[C@H]1CO)c1cc(C(F)(F)F)cc(C(F)(F)F)c1`, the concentration for half-maximal inhibition (IC50) in experiment [1] stood at 4.4 nM.

Molecule `C[C@@H](O[C@H]1CN2C(=O)OC[C@@H]2[C@@H]1c1ccc(F)cc1)c1cc(C(F)(F)F)cc(C(F)(F)F)c1` showed an IC50 in experiment [1] of 0.14 nM. Also, the Activity in experiment [2] came out at 37 nM. Besides, the inhibition in vivo at 1 mg/kg in experiment [3] amounted to 49%. Besides, the inhibition in vivo at 3 mg/kg in experiment [6] was 0%.

The molecule `C[C@H](O[C@H]1CN(C(=O)OC(C)(C)C)[C@@H](CO)[C@@H]1c1ccccc1)c1cc(C(F)(F)F)cc(C(F)(F)F)c1` registered an Activity in experiment [4] of 26%.

In experiment [1], `C[C@@H](O[C@H]1[C@H](c2ccccc2)CN(C(=O)OC(C)(C)C)[C@H]1CO)c1cc(C(F)(F)F)cc(C(F)(F)F)c1` displayed an IC50 of 7.8 nM.

`C[C@H](O[C@H]1[C@H](c2ccc(F)cc2)CN(C(=O)OC(C)(C)C)[C@H]1CO)c1cc(C(F)(F)F)cc(C(F)(F)F)c1`: the Activity in experiment [4] came out at 39%.

In experiment [1], `C[C@@H](O[C@@H]1[C@@H](c2ccccc2)CN2C(=O)OC[C@@H]12)c1cc(C(F)(F)F)cc(C(F)(F)F)c1` came in with an IC50 of 1.3 nM. Besides, the result in experiment [3] was inactive. In experiment [5], the Activity came out at 25%.

For `C[C@@H](O[C@@H]1[C@@H](c2ccc(F)cc2)CN(C(=O)OC(C)(C)C)[C@H]1CO)c1cc(C(F)(F)F)cc(C(F)(F)F)c1`, the IC50 in experiment [1] is 1.2 nM.

`C[C@@H](O[C@@H]1[C@@H](c2ccc(F)cc2)CN2C(=O)OC[C@H]12)c1cc(C(F)(F)F)cc(C(F)(F)F)c1`: in experiment [1], the IC50 was found to be 1 nM. For the same molecule, the result in experiment [2] and in experiment [3] was inactive.

On to `C[C@@H](O[C@H]1CN2C(=O)CC[C@H]2[C@@H]1c1ccc(F)cc1)c1cc(C(F)(F)F)cc(C(F)(F)F)c1`, for which the concentration for half-maximal inhibition (IC50) in experiment [1] stood at 0.06 nM. Besides, the Activity in experiment [2] worked out at 2.2 nM. Moreover, the inhibition in vivo at 1 mg/kg in experiment [3] came out at 100%. In addition, the inhibition in vivo at 3 mg/kg in experiment [6] was 100%. Moreover, in experiment [7], the ED50 stood at 0.03 mg/kg.

As for `C[C@@H](O[C@H]1CN2C(=O)NC[C@H]2[C@@H]1c1ccc(F)cc1)c1cc(C(F)(F)F)cc(C(F)(F)F)c1`, the IC50 in experiment [1] came to 0.06 nM. The Activity in experiment [2] was determined as 2 nM. The inhibition in vivo at 1 mg/kg in experiment [3] amounted to 100%. Besides, in experiment [6], the inhibition in vivo at 3 mg/kg worked out at 8%.

For the molecule `C[C@@H](O[C@H]1CN2C(=O)N(Cc3ccccc3)C[C@H]2[C@@H]1c1ccc(F)cc1)c1cc(C(F)(F)F)cc(C(F)(F)F)c1`, the IC50 in experiment [1] turned out to be 2.7 nM. The outcome in experiment [2] and in experiment [3] was inactive.

`C[C@@H](O[C@H]1CN(C(=O)OC(C)(C)C)[C@@H](CO)[C@@H]1c1ccccc1)c1cc(C(F)(F)F)cc(C(F)(F)F)c1`: the IC50 in experiment [1] is 0.63 nM.
